Results: ChEMBL document CHEMBL1141219, “Chemoenzymatic synthesis of a series of 4-substituted glutamate analogues and pharmacological characterization at human glutamate transporters subtypes 1-3” (J Med Chem, 2005)

B1: Excitatory amino acid transporter 1 (Homo sapiens), P43003 (protein)
chain: MTKSNGEEPKMGGRMERFQQGVRKRTLLAKKKVQNITKEDVKSYLFRNAFVLLTVTAVIVGTILGFTLRPYRMSYREVKYFSFPGELLMRMLQMLVLPLIISSLVTGMAALDSKASGKMGMRAVVYYMTTTIIAVVIGIIIVIIIHPGKGTKENMHREGKIVRVTAADAFLDLIRNMFPPNLVEACFKQFKTNYEKRSFKVPIQANETLVGAVINNVSEAMETLTRITEELVPVPGSVNGVNALGLVVFSMCFGFVIGNMKEQGQALREFFDSLNEAIMRLVAVIMWYAPVGILFLIAGKIVEMEDMGVIGGQLAMYTVTVIVGLLIHAVIVLPLLYFLVTRKNPWVFIGGLLQALITALGTSSSSATLPITFKCLEENNGVDKRVTRFVLPVGATINMDGTALYEALAAIFIAQVNNFELNFGQIITISITATAASIGAAGIPQAGLVTMVIVLTSVGLPTDDITLIIAVDWFLDRLRTTTNVLGDSLGAGIVEHLSRHELKNRDVEMGNSVIEENEMKKPYQLIAQDNETEKPIDSETKM
B2: Excitatory amino acid transporter 3 (Homo sapiens), P43005 (protein)
chain: MGKPARKGCEWKRFLKNNWVLLSTVAAVVLGITTGVLVREHSNLSTLEKFYFAFPGEILMRMLKLIILPLIISSMITGVAALDSNVSGKIGLRAVVYYFCTTLIAVILGIVLVVSIKPGVTQKVGEIARTGSTPEVSTVDAMLDLIRNMFPENLVQACFQQYKTKREEVKPPSDPEMNMTEESFTAVMTTAISKNKTKEYKIVGMYSDGINVLGLIVFCLVFGLVIGKMGEKGQILVDFFNALSDATMKIVQIIMCYMPLGILFLIAGKIIEVEDWEIFRKLGLYMATVLTGLAIHSIVILPLIYFIVVRKNPFRFAMGMAQALLTALMISSSSATLPVTFRCAEENNQVDKRITRFVLPVGATINMDGTALYEAVAAVFIAQLNDLDLGIGQIITISITATSASIGAAGVPQAGLVTMVIVLSAVGLPAEDVTLIIAVDWLLDRFRTMVNVLGDAFGTGIVEKLSKKELEQMDVSSEVNIVNPFALESTILDNEDSDTKKSYVNGGFAVDKSDTISFTQTSQF

What was measured:
[1] = substrate: C[C@H](C[C@H](N)C(=O)O)C(=O)O; test: (§1) Binding affinity to human EAAT1 expressed in HEK293 cells in FMP (FLPR) assay; type: functional, cell-based
Outline: (§2)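 HEK293 cells stably expressing the human transporter, seeded on poly-D-lysine plates in DMEM with 10% dialyzed FBS and G-418 for 16–24 h. Cells washed in Krebs buffer (pH 7.4), then loaded with FMP dye for 30 min at 37 °C. Read at room temperature, excitation 530 nm and emission 560 nm, for up to 1 min after substrate addition. Non-substrate inhibitors were preincubated and tested against 30 μM Glu. Seven-concentration curves from maximal responses, duplicate, at least three times.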

[2] = substrate: N[C@@H](CCC(=O)O)C(=O)O; test: as §1; type: functional, cell-based; outline: as §2
[3] = substrate: N[C@@H](C[C@@H](O)C(=O)O)C(=O)O; test: as §1; type: functional, cell-based; outline: as §2
[4] = substrate: N[C@@H](C[C@H](O)C(=O)O)C(=O)O; test: as §1; type: functional, cell-based; outline: as §2
[5] = substrate: N[C@@H](CCC(=O)O)C(=O)O; test: (§3) Binding affinity to human EAAT3 expressed in HEK293 cells in FMP (FLPR) assay; type: functional, cell-based; outline: as §2
[6] = substrate: N[C@@H](C[C@H](O)C(=O)O)C(=O)O; test: as §3; type: functional, cell-based; outline: as §2
[7] = biological target: Excitatory amino acid transporter 3 (Homo sapiens) (UniProt P43005); test: Binding affinity to human EAAT3 expressed in HEK293 cells in FMP (FLPR) assay

Protein | Km [1] [µM] | Km [2] [µM] | Km [3] [µM] | Km [4] [µM] | Km [5] [µM] | Km [6] [µM] | Km [7] [µM]
B1 | 13 | 9.2 | 1000 | 140 |  |  | 
B2 |  |  |  |  | 25 | 81 | 1000
